Measured values taken from ChEMBL document CHEMBL1255372 (2008).
In brackets after ≈: the same amount, converted by molar mass.

Key:
Format in all cases: functional
Klebsiella pneumoniae [1] = experiment: Antibacterial activity against Klebsiella pneumoniae isolate VA367 with blaKPC-3, qnrB19, blaTEM-1, blaSHV-11, blaSHV-12, aac(6')-1b genes by Etest method
Klebsiella pneumoniae [2] = experiment: Antibacterial activity against Klebsiella pneumoniae isolate VA375 with blaKPC-3, qnrA1, blaTEM-1, blaSHV-11 genes by Etest method
Escherichia coli [3] = experiment: Antibacterial activity against Escherichia coli J53 transconjugated with Klebsiella pneumoniae isolate VA367 containing blaKPC-3, qnrB19, blaTEM-1, blaSHV-11, aac(6')-1b genes by Etest method
Summary of the method: (§1)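 Test strains were E. coli J53 (rifampin-resistant recipient) transconjugants obtained by conjugation with the K. pneumoniae donor isolate. After overnight incubation, the donor–recipient mixture was plated on MacConkey agar containing ceftazidime (10 mg/liter) plus rifampin (100 mg/liter) to select transconjugants. Etest conditions are not described.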

Escherichia coli [4] = experiment: Antibacterial activity against Escherichia coli J53 transconjugated with Klebsiella pneumoniae isolate VA375 containing qnrA1, blaTEM-1, blaSHV-11genes by Etest method; summary of the method: as §1
Escherichia coli [5] = experiment: Antibacterial activity against Escherichia coli J53 by Etest method
Escherichia coli [6] = experiment: Antibacterial activity against Escherichia coli J53 by CLSI method
Klebsiella pneumoniae [7] = experiment: Antibacterial activity against Klebsiella pneumoniae isolate VA375 with blaKPC-3, qnrA1, blaTEM-1, blaSHV-11 genes by CLSI method
Escherichia coli [8] = experiment: Antibacterial activity against Escherichia coli J53 transconjugated with Klebsiella pneumoniae isolate VA367 containing blaKPC-3, qnrB19, blaTEM-1, blaSHV-11, aac(6')-1b genes by CLSI method
Klebsiella pneumoniae [9] = experiment: Antibacterial activity against Klebsiella pneumoniae isolate VA367 with blaKPC-3, qnrB19, blaTEM-1, blaSHV-11, blaSHV-12, aac(6')-1b genes by CLSI method
Escherichia coli [10] = experiment: Antibacterial activity against Escherichia coli J53 transconjugated with Klebsiella pneumoniae isolate VA375 containing qnrA1, blaTEM-1, blaSHV-11genes by CLSI method

Molecule	MIC (Klebsiella pneumoniae [1])	MIC (Klebsiella pneumoniae [2])	MIC (Escherichia coli [3])	MIC (Escherichia coli [4])	MIC (Escherichia coli [5])	MIC (Escherichia coli [6])	MIC (Klebsiella pneumoniae [7])	MIC (Escherichia coli [8])	MIC (Klebsiella pneumoniae [9])	MIC (Escherichia coli [10])
C[C@@H](O)[C@H]1C(=O)N2C(C(=O)O)=C(S[C@@H]3CN[C@H](C(=O)Nc4cccc(C(=O)O)c4)C3)[C@H](C)[C@H]12	16 µg/mL (≈ 33.6 µM)	8 µg/mL (≈ 16.8 µM)	2 µg/mL (≈ 4.21 µM)	0.125 µg/mL (≈ 0.263 µM)	0.023 µg/mL (≈ 0.0484 µM)					
NCC[C@H](O)C(=O)N[C@@H]1C[C@H](N)[C@@H](O[C@H]2O[C@H](CN)[C@@H](O)[C@H](O)[C@H]2O)[C@H](O)[C@H]1O[C@H]1O[C@H](CO)[C@@H](O)[C@H](N)[C@H]1O [AMIKACIN]						≤ 2 µg/mL	≤ 2 µg/mL	16 µg/mL (≈ 27.3 µM)	≥ 64 µg/mL	≤ 2 µg/mL
CC(C)(O/N=C(\C(=O)N[C@@H]1C(=O)N2C(C(=O)[O-])=C(C[n+]3ccccc3)CS[C@H]12)c1csc(N)n1)C(=O)O [CEFTAZIDIME]						≤ 1 µg/mL	≥ 64 µg/mL	32 µg/mL (≈ 58.5 µM)	≥ 64 µg/mL	≥ 64 µg/mL
CO/N=C(\C(=O)N[C@@H]1C(=O)N2C(C(=O)O)=C(CSc3nc(=O)c(O)nn3C)CS[C@H]12)c1csc(N)n1 [CEFTRIAXONE]						≤ 1 µg/mL	32 µg/mL (≈ 57.7 µM)	8 µg/mL (≈ 14.4 µM)	≥ 64 µg/mL	8 µg/mL (≈ 14.4 µM)
CO/N=C(\C(=O)N[C@@H]1C(=O)N2C(C(=O)O)=C(COC(N)=O)CS[C@H]12)c1ccco1 [CEFUROXIME]						16 µg/mL (≈ 37.7 µM)	≥ 64 µg/mL	≥ 64 µg/mL	≥ 64 µg/mL	≥ 64 µg/mL
O=C(O)c1cn(C2CC2)c2cc(N3CCNCC3)c(F)cc2c1=O [CIPROFLOXACIN]	≥ 32 µg/mL	0.75 µg/mL (≈ 2.26 µM)								
C[C@@H](O)[C@H]1C(=O)N2C(C(=O)O)=C(SCCNC=N)C[C@H]12 [IMIPENEM ANHYDROUS]	16 µg/mL (≈ 53.4 µM)	8 µg/mL (≈ 26.7 µM)	4 µg/mL (≈ 13.4 µM)	0.38 µg/mL (≈ 1.27 µM)		≤ 1 µg/mL	2 µg/mL (≈ 6.68 µM)	4 µg/mL (≈ 13.4 µM)	2 µg/mL (≈ 6.68 µM)	≤ 1 µg/mL
C[C@H]1COc2c(N3CCN(C)CC3)c(F)cc3c(=O)c(C(=O)O)cn1c23.C[C@H]1COc2c(N3CCN(C)CC3)c(F)cc3c(=O)c(C(=O)O)cn1c23.O [LEVOFLOXACIN]	≥ 32 µg/mL	0.75 µg/mL	0.75 µg/mL	1.5 µg/mL	0.25 µg/mL	≤ 0.25 µg/mL			≥ 8 µg/mL	
C[C@@H](O)[C@H]1C(=O)N2C(C(=O)O)=C(S[C@@H]3CN[C@H](C(=O)N(C)C)C3)[C@H](C)[C@H]12 [MEROPENEM]	8 µg/mL (≈ 20.9 µM)	4 µg/mL (≈ 10.4 µM)	4 µg/mL (≈ 10.4 µM)	0.38 µg/mL (≈ 0.991 µM)	0.047 µg/mL (≈ 0.123 µM)	≤ 0.25 µg/mL	1 µg/mL (≈ 2.61 µM)	1 µg/mL (≈ 2.61 µM)	2 µg/mL (≈ 5.22 µM)	≤ 0.25 µg/mL
O=C1CN(/N=C/c2ccc([N+](=O)[O-])o2)C(=O)N1 [NITROFURANTOIN]						≤ 16 µg/mL	64 µg/mL (≈ 269 µM)	≤ 16 µg/mL	≥ 512 µg/mL	≤ 16 µg/mL
CCN1CCN(C(=O)N[C@@H](C(=O)N[C@@H]2C(=O)N3[C@@H]2SC(C)(C)[C@@H]3C(=O)O)c2ccccc2)C(=O)C1=O [PIPERACILLIN]						≤ 4 µg/mL	≥ 128 µg/mL	≥ 128 µg/mL	≥ 128 µg/mL	≥ 128 µg/mL
CN(C)c1cc(NC(=O)CNC(C)(C)C)c(O)c2c1C[C@H]1C[C@H]3[C@H](N(C)C)C(O)=C(C(N)=O)C(=O)[C@@]3(O)C(O)=C1C2=O [TIGECYCLINE]		1.5 µg/mL (≈ 2.56 µM)	0.5 µg/mL (≈ 0.854 µM)	0.5 µg/mL (≈ 0.854 µM)	0.5 µg/mL (≈ 0.854 µM)					
NC[C@H]1O[C@H](O[C@H]2[C@H](O)[C@@H](O[C@H]3O[C@H](CO)[C@@H](O)[C@H](N)[C@H]3O)[C@H](N)C[C@@H]2N)[C@H](N)C[C@@H]1O [TOBRAMYCIN]						≤ 1 µg/mL	≥ 16 µg/mL	≥ 16 µg/mL	≥ 16 µg/mL	4 µg/mL (≈ 8.56 µM)
COLISTIN		1 µg/mL	0.38 µg/mL	0.38 µg/mL	0.38 µg/mL					
GENTAMICIN						< 1 µg/mL	> 16 µg/mL	< 1 µg/mL	4 µg/mL	4 µg/mL
